Data published in ChEMBL document CHEMBL4396922, “Identification of new aryl hydrocarbon receptor (AhR) antagonists using a zebrafish model” (Bioorg Med Chem, 2019).
pIC50: −log10 of the molar value. Calls of active or inactive are those of the source. The rule behind the calls is not given here.

Target: T1, Aryl hydrocarbon receptor (Danio rerio, UniProt Q9YGV3)
T1 sequence (Q9YGV3 whole entry): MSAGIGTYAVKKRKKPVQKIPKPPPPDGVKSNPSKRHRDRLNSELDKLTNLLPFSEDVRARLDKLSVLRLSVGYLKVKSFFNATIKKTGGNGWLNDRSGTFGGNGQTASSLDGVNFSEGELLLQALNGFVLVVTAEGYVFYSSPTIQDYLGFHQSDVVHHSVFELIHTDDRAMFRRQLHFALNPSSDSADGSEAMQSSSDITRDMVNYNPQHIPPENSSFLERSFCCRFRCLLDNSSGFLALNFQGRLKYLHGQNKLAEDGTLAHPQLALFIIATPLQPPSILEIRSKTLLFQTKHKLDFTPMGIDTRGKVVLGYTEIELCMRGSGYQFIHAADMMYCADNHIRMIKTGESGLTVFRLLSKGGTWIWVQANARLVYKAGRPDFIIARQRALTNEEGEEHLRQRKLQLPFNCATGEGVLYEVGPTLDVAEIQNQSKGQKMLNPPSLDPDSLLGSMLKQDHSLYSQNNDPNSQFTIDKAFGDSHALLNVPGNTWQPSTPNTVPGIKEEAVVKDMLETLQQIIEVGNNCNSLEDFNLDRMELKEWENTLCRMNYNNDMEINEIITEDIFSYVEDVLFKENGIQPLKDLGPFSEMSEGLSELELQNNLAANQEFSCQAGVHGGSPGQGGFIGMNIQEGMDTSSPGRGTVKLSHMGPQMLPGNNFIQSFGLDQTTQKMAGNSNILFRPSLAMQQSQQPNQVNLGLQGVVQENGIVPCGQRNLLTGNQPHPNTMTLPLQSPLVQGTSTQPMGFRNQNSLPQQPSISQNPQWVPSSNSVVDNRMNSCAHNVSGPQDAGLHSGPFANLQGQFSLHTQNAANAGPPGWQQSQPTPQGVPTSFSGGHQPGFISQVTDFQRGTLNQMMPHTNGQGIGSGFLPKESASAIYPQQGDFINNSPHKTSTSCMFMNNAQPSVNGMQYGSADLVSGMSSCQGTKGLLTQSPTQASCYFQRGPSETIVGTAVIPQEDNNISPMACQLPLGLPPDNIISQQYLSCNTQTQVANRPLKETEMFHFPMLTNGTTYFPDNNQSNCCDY
Experiment: Antagonist activity at aryl hydrocarbon receptor in 30 hrs post fertilized transgenic cyp1a:EGFP zebrafish embryo assessed as receptor transcriptional activity by measuring cyp1A-mediated EGFP expression at 5 uM measured after 48 hrs by fluorescence stereomicroscopic analysis
Conditions: not given
Procedure, shortened: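 Screen format: 30 hpf Tg(cyp1a:nls-egfp) embryos, three per well in 200 µL E3 medium (pH 7.2) with 10 nM TCDD. Each compound was added singly at 5 µM in DMSO. Incubation 48 h, then EGFP scored by fluorescent stereomicroscopy.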

Row | SMILES | Activity
1 | CCOc1ccc(C(=O)CC(=O)c2ccccc2OC)cc1 | Active
2 | COc1cccc(C(=O)CC(=O)c2ccc(OC(F)(F)F)cc2)c1 | Active
3 | COc1ccccc1-c1cc(-c2ccc(OC(C)C)cc2)[nH]n1 | Not Active
4 | COc1ccccc1C(=O)CC(=O)c1ccc(OCC(C)C)cc1 | Not Active
5 | CC(C)Oc1ccc(C(=O)CC(=O)c2ccccc2OC(F)(F)F)cc1 | Not Active
6 | COc1ccc(C(=O)CC(=O)c2ccccc2OC)cc1 | Not Active
7 | COc1cc(O)c(C(=O)CC(=O)c2ccc(OC(C)C)cc2)c(OC)c1 | Not Active
8 | COc1ccccc1C(=O)/C=C/c1ccc(OC(F)(F)F)cc1 | Not Active
9 | COc1ccccc1-c1cc(-c2ccc(OC(C)C)cc2)no1 | Active
10 | COc1ccccc1-c1cc(-c2ccc(OC(F)(F)F)cc2)[nH]n1 | Not Active
11 | COc1ccc(C(=O)CC(=O)c2ccc(OC(F)(F)F)cc2)cc1 | Not Active
12 | COc1cccc(OC)c1C(=O)CC(=O)c1ccc(OC(C)C)cc1 | Not Active
13 | COc1ccccc1C(=O)C(C)(C)C(=O)c1ccc(OC(C)C)cc1 | Not Active
14 | COc1ccccc1-c1cc(-c2ccc(OC(C)C)cc2)ncn1 | Active
15 | COc1ccccc1C(=O)CC(=O)c1cccc(OC(F)(F)F)c1 | Active
16 | O=C(CC(=O)c1ccc(OC(F)(F)F)cc1)c1ccccc1 | Not Active
17 | COc1ccccc1C(=O)CC(=O)c1ccccc1 | Not Active
18 | COc1ccccc1C(=O)CC(=O)c1ccc(OCc2ccccc2)cc1 | Not Active
19 | COc1ccccc1-c1cc(-c2ccc(OC(F)(F)F)cc2)no1 | Not Active

Target: T1, Aryl hydrocarbon receptor
Experiment: Antagonist activity at zebrafish AhR2 expressed in COS7 cells transfected with ARNT-1c, Cyp1a-firefly luciferase and pRL-TK Renilla luciferase plasmids assessed as inhibition of AhR transcriptional activity administered at 5 hrs post-transfection treated with TCDD at 1 hr post-compound treatment and measured for 10 sec after a 3 sec delay at 18 hrs post-TCDD challenge by dual luciferase reporter …
Format: cell-based
Conditions: not given

Row | SMILES | pIC50
20 | Cc1ccccc1/N=N/c1ccc(NC(=O)c2ccnn2C)c(C)c1 | 7.01

System: not listed separately
Experiment: Toxicity in 30 hrs post fertilized transgenic cyp1a:EGFP zebrafish embryo
Format: ADME, Danio rerio
Conditions: in vivo

Row | SMILES | Activity
21 | COc1ccccc1-c1cc(-c2ccc(OC(C)C)cc2)[nH]n1 | Toxic
22 | COc1ccccc1C(=O)/C=C/c1ccc(OC(F)(F)F)cc1 | Toxic
23 | COc1ccccc1-c1cc(-c2ccc(OC(F)(F)F)cc2)[nH]n1 | Toxic

Species on record: Homo sapiens
Experiment: Ex vivo expansion of human CD34-positive blood stem/progenitor cells assessed as increase in CD34+ cell population incubated for 5 weeks supplemented with fresh medium containing human recombinant thrombopoietin, stem cell factor, FLT-3 ligand and IL-3 by flow cytometry relative to control
Format: functional
Conditions: not given
Procedure, shortened: (§1)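 Human cord blood CD34⁺ progenitors, 5 x 10⁴ cells in DXF expansion medium with supplement and cytokine mix (TPO, SCF, flt-3 ligand, IL-3), treated with compound at seeding. Cultured 5 weeks at 37°C, 5% CO2, density kept at 5 x 10⁵–2 x 10⁶ cells/ml. Cells stained with anti-CD34-APC plus CD45RA- or Lin-FITC and counted by flow cytometry; vehicle 0.01% DMSO.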

Row | SMILES | fold change (FC)
24 | COc1ccccc1C(=O)/C=C/c1ccc(OC(C)C)cc1 | > 4

Species on record: Homo sapiens
Experiment: Ex vivo expansion of human CD34-positive blood stem/progenitor cells assessed as CD34+ cell population incubated for 5 weeks supplemented with fresh medium containing human recombinant thrombopoietin, stem cell factor, FLT-3 ligand and IL-3 by flow cytometry
Format: functional
Conditions: not given
Procedure, shortened: as §1

Row | SMILES | Activity
25 | Cc1ccccc1/N=N/c1ccc(NC(=O)c2ccnn2C)c(C)c1 | inactive
26 | COc1ccccc1C(=O)CC(=O)c1ccc(OC(C)C)cc1 | inactive
27 | CCOc1ccccc1C(=O)CC(=O)c1ccc(OC(C)C)cc1 | inactive
28 | COc1ccccc1C(=O)CC(=O)c1ccc(OC(F)(F)F)cc1 | inactive
